From ChEMBL document CHEMBL1949609, “Synthesis and biological evaluation of novel sinomenine derivatives as anti-inflammatory agents” (Eur J Med Chem, 2012)
pIC50: −log10 of the molar value.

Key:
RAW264.7 [1] = assay: Cytotoxicity against mouse RAW264.7 cells after 24 hrs by MTT assay; format: cell-based; conditions: RAW264.7, 24 h
Procedure, shortened: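 Growth of non-LPS RAW264.7 cells was measured by MTT after 24 h with compound: MTT for 4 h, formazan dissolved in DMSO, OD570. Untreated cells were set as 100% viability. IC50 is the concentration giving 50% growth inhibition.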

RAW264.7 [2] = assay: Antiinflammatory activity in mouse RAW264.7 cells assessed as inhibition of LPS-induced nitric oxide production after 24 hrs by Griess method; format: functional, cell-based; conditions: RAW264.7, 24 h
Procedure, shortened: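 Cells were treated with compound (0.5–100 µM; 0.1% DMSO final) and LPS 500 ng/mL together for 24 h. Nitrite in the medium was read with Griess reagent (10 min, room temperature, dark) at OD540. IC50 comes from three separate experiments, each in triplicate.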

RAW264.7 [3] = assay: Antiinflammatory activity in mouse RAW264.7 cells assessed as inhibition of LPS-induced TNFalpha production at 10 uM after 6 hrs by ELISA (reference value: 2646.1 +/- 499.8 pg/ml); format: functional
Procedure, shortened: (§1)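 RAW264.7 cells (DMEM, 5% FBS, 37 °C, 5% CO2) were exposed to compound at 10 µM plus LPS 500 ng/mL at the same time, with 0.1% DMSO final. Supernatant TNF-α and IL-6 were measured by ELISA at 6, 12 and 24 h.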

RAW264.7 [4] = assay: Antiinflammatory activity in mouse RAW264.7 cells assessed as inhibition of LPS-induced TNFalpha production at 10 uM after 12 hrs by ELISA (reference value: 4126.8 +/- 282 pg/ml); format: functional; procedure, shortened: as §1
RAW264.7 [5] = assay: Antiinflammatory activity in mouse RAW264.7 cells assessed as inhibition of LPS-induced TNFalpha production at 10 uM after 24 hrs by ELISA (reference value: 10124 +/- 1137.2 pg/ml); format: functional; procedure, shortened: as §1
RAW264.7 [6] = assay: Antiinflammatory activity in mouse RAW264.7 cells assessed as inhibition of LPS-induced IL-6 production at 10 uM after 6 hrs by ELISA (reference value: 1046.1 +/- 111.2 pg/ml); format: functional; procedure, shortened: as §1
RAW264.7 [7] = assay: Antiinflammatory activity in mouse RAW264.7 cells assessed as inhibition of LPS-induced IL-6 production at 10 uM after 12 hrs by ELISA (reference value: 2145.1 +/- 368.7 pg/ml); format: functional; procedure, shortened: as §1
RAW264.7 [8] = assay: Antiinflammatory activity in mouse RAW264.7 cells assessed as inhibition of LPS-induced IL-6 production at 10 uM after 24 hrs by ELISA (reference value: 13412 +/- 1167.6 pg/ml); format: functional; procedure, shortened: as §1

CCCCCCCCCCOc1c(OC)ccc2c1[C@@]13CCN(C)[C@@H](C2)[C@H]1C=C(OC)C(=O)C3
pIC50 (RAW264.7 [1]): 5.72

CCCCCCOc1c(OC)ccc2c1[C@@]13CCN(C)[C@@H](C2)[C@H]1C=C(OC)C(=O)C3
pIC50 (RAW264.7 [1]): 4.54

COC1=C[C@@H]2[C@@H]3Cc4ccc(OC)c(OCCOCCOCCOCCOc5c(OC)ccc6c5[C@@]57CCN(C)[C@@H](C6)[C@H]5C=C(OC)C(=O)C7)c4[C@]2(CCN3C)CC1=O
pIC50 (RAW264.7 [2]): < 4.00
pIC50 (RAW264.7 [1]): < 4.00

COC1=C[C@@H]2[C@@H]3Cc4ccc(OC)c(OCCOCCOc5c(OC)ccc6c5[C@@]57CCN(C)[C@@H](C6)[C@H]5C=C(OC)C(=O)C7)c4[C@]2(CCN3C)CC1=O
pIC50 (RAW264.7 [1]): 4.22

COC1=C[C@@H]2[C@@H]3Cc4ccc(OC)c(OCCCCCCCCCOc5c(OC)ccc6c5[C@@]57CCN(C)[C@@H](C6)[C@H]5C=C(OC)C(=O)C7)c4[C@]2(CCN3C)CC1=O
pIC50 (RAW264.7 [2]): 5.54
pIC50 (RAW264.7 [1]): 5.43

CCCCCC(=O)Oc1c(OC)ccc2c1[C@@]13CCN(C)[C@@H](C2)[C@H]1C=C(OC)C(=O)C3
pIC50 (RAW264.7 [1]): 4.11

COC1=C[C@@H]2[C@@H]3Cc4ccc(OC)c(OCCCCCCOc5c(OC)ccc6c5[C@@]57CCN(C)[C@@H](C6)[C@H]5C=C(OC)C(=O)C7)c4[C@]2(CCN3C)CC1=O
pIC50 (RAW264.7 [1]): 5.02

COC1=C[C@@H]2[C@@H]3Cc4ccc(OC)c(OCCOc5c(OC)ccc6c5[C@@]57CCN(C)[C@@H](C6)[C@H]5C=C(OC)C(=O)C7)c4[C@]2(CCN3C)CC1=O
pIC50 (RAW264.7 [2]): < 4.00
pIC50 (RAW264.7 [1]): < 4.00

CCCCCCCCOc1c(OC)ccc2c1[C@@]13CCN(C)[C@@H](C2)[C@H]1C=C(OC)C(=O)C3
pIC50 (RAW264.7 [2]): 4.85
pIC50 (RAW264.7 [1]): 4.75

CCCCCCC(=O)Oc1c(OC)ccc2c1[C@@]13CCN(C)[C@@H](C2)[C@H]1C=C(OC)C(=O)C3
pIC50 (RAW264.7 [1]): 4.41

CCCCCCCOc1c(OC)ccc2c1[C@@]13CCN(C)[C@@H](C2)[C@H]1C=C(OC)C(=O)C3
pIC50 (RAW264.7 [2]): 4.67
pIC50 (RAW264.7 [1]): 4.47
Activity (RAW264.7 [3]): 2248.7 pg/mL
Activity (RAW264.7 [4]): 4127.2 pg/mL
Activity (RAW264.7 [5]): 9134.7 pg/mL
Activity (RAW264.7 [6]): 207.5 pg/mL
Activity (RAW264.7 [7]): 513.9 pg/mL
Activity (RAW264.7 [8]): 4370.2 pg/mL

CCCCC(=O)Oc1c(OC)ccc2c1[C@@]13CCN(C)[C@@H](C2)[C@H]1C=C(OC)C(=O)C3
pIC50 (RAW264.7 [2]): < 4.00
pIC50 (RAW264.7 [1]): < 4.00

COC1=C[C@@H]2[C@@H]3Cc4ccc(OC)c(OCCCCCCCCOc5c(OC)ccc6c5[C@@]57CCN(C)[C@@H](C6)[C@H]5C=C(OC)C(=O)C7)c4[C@]2(CCN3C)CC1=O
pIC50 (RAW264.7 [2]): 5.42
pIC50 (RAW264.7 [1]): 5.27

CCCC(=O)Oc1c(OC)ccc2c1[C@@]13CCN(C)[C@@H](C2)[C@H]1C=C(OC)C(=O)C3
pIC50 (RAW264.7 [2]): < 4.00
pIC50 (RAW264.7 [1]): < 4.00

COC1=C[C@@H]2[C@@H]3Cc4ccc(OC)c(OC(=O)CCCCCCCC(=O)Oc5c(OC)ccc6c5[C@@]57CCN(C)[C@@H](C6)[C@H]5C=C(OC)C(=O)C7)c4[C@]2(CCN3C)CC1=O
pIC50 (RAW264.7 [2]): 4.53
pIC50 (RAW264.7 [1]): 4.29
Activity (RAW264.7 [3]): 2107.1 pg/mL
Activity (RAW264.7 [4]): 3614.3 pg/mL
Activity (RAW264.7 [5]): 9003.6 pg/mL
Activity (RAW264.7 [6]): 825.5 pg/mL
Activity (RAW264.7 [7]): 1577.1 pg/mL
Activity (RAW264.7 [8]): 12863.3 pg/mL

COC1=C[C@@H]2[C@@H]3Cc4ccc(OC)c(OC(=O)CCCCCCC(=O)Oc5c(OC)ccc6c5[C@@]57CCN(C)[C@@H](C6)[C@H]5C=C(OC)C(=O)C7)c4[C@]2(CCN3C)CC1=O
pIC50 (RAW264.7 [1]): 4.76

COC1=C[C@@H]2[C@@H]3Cc4ccc(OC)c(OCCCCOc5c(OC)ccc6c5[C@@]57CCN(C)[C@@H](C6)[C@H]5C=C(OC)C(=O)C7)c4[C@]2(CCN3C)CC1=O
pIC50 (RAW264.7 [2]): 4.61
pIC50 (RAW264.7 [1]): 4.44
Activity (RAW264.7 [3]): 2018 pg/mL
Activity (RAW264.7 [4]): 3732.8 pg/mL
Activity (RAW264.7 [5]): 8744.4 pg/mL
Activity (RAW264.7 [6]): 853.3 pg/mL
Activity (RAW264.7 [7]): 1321.9 pg/mL
Activity (RAW264.7 [8]): 10038.7 pg/mL

COC1=C[C@@H]2[C@@H]3Cc4ccc(OC)c(OC(=O)CCCCCC(=O)Oc5c(OC)ccc6c5[C@@]57CCN(C)[C@@H](C6)[C@H]5C=C(OC)C(=O)C7)c4[C@]2(CCN3C)CC1=O
pIC50 (RAW264.7 [1]): 4.28

COC1=C[C@@H]2[C@@H]3Cc4ccc(OC)c(OCc5ccc(COc6c(OC)ccc7c6[C@@]68CCN(C)[C@@H](C7)[C@H]6C=C(OC)C(=O)C8)cc5)c4[C@]2(CCN3C)CC1=O
pIC50 (RAW264.7 [1]): 4.90

COC1=C[C@@H]2[C@@H]3Cc4ccc(OC)c(OC(=O)CCCC(=O)Oc5c(OC)ccc6c5[C@@]57CCN(C)[C@@H](C6)[C@H]5C=C(OC)C(=O)C7)c4[C@]2(CCN3C)CC1=O
pIC50 (RAW264.7 [2]): < 4.00
pIC50 (RAW264.7 [1]): < 4.00

CCCOc1c(OC)ccc2c1[C@@]13CCN(C)[C@@H](C2)[C@H]1C=C(OC)C(=O)C3
pIC50 (RAW264.7 [2]): < 4.00
pIC50 (RAW264.7 [1]): < 4.00

CCCCCCCC(=O)Oc1c(OC)ccc2c1[C@@]13CCN(C)[C@@H](C2)[C@H]1C=C(OC)C(=O)C3
pIC50 (RAW264.7 [2]): 4.49
pIC50 (RAW264.7 [1]): 4.31
Activity (RAW264.7 [3]): 2298.9 pg/mL
Activity (RAW264.7 [4]): 3357.8 pg/mL
Activity (RAW264.7 [5]): 7676.3 pg/mL
Activity (RAW264.7 [6]): 229.9 pg/mL
Activity (RAW264.7 [7]): 733.3 pg/mL
Activity (RAW264.7 [8]): 7143.8 pg/mL

CCCCOc1c(OC)ccc2c1[C@@]13CCN(C)[C@@H](C2)[C@H]1C=C(OC)C(=O)C3
pIC50 (RAW264.7 [2]): 4.22
pIC50 (RAW264.7 [1]): 4.17

CCOc1c(OC)ccc2c1[C@@]13CCN(C)[C@@H](C2)[C@H]1C=C(OC)C(=O)C3
pIC50 (RAW264.7 [2]): < 4.00
pIC50 (RAW264.7 [1]): < 4.00

COC1=C[C@@H]2[C@@H]3Cc4ccc(OC)c(OCCCCCCCOc5c(OC)ccc6c5[C@@]57CCN(C)[C@@H](C6)[C@H]5C=C(OC)C(=O)C7)c4[C@]2(CCN3C)CC1=O
pIC50 (RAW264.7 [1]): 5.59

COC1=C[C@@H]2[C@@H]3Cc4ccc(OC)c(OCCCCCOc5c(OC)ccc6c5[C@@]57CCN(C)[C@@H](C6)[C@H]5C=C(OC)C(=O)C7)c4[C@]2(CCN3C)CC1=O
pIC50 (RAW264.7 [2]): 5.44
pIC50 (RAW264.7 [1]): 5.38

CCCCCCCCCOc1c(OC)ccc2c1[C@@]13CCN(C)[C@@H](C2)[C@H]1C=C(OC)C(=O)C3
pIC50 (RAW264.7 [1]): 4.84

COC1=C[C@@H]2[C@@H]3Cc4ccc(OC)c(OC(=O)CCCCC(=O)Oc5c(OC)ccc6c5[C@@]57CCN(C)[C@@H](C6)[C@H]5C=C(OC)C(=O)C7)c4[C@]2(CCN3C)CC1=O
pIC50 (RAW264.7 [2]): < 4.00
pIC50 (RAW264.7 [1]): < 4.00

COC1=C[C@@H]2[C@@H]3Cc4ccc(OC)c(OCCCCCCCCCCOc5c(OC)ccc6c5[C@@]57CCN(C)[C@@H](C6)[C@H]5C=C(OC)C(=O)C7)c4[C@]2(CCN3C)CC1=O
pIC50 (RAW264.7 [1]): 5.55

COC1=C[C@@H]2[C@@H]3Cc4ccc(OC)c(OCCOCCOCCOc5c(OC)ccc6c5[C@@]57CCN(C)[C@@H](C6)[C@H]5C=C(OC)C(=O)C7)c4[C@]2(CCN3C)CC1=O
pIC50 (RAW264.7 [2]): < 4.00
pIC50 (RAW264.7 [1]): < 4.00

CCCCCOc1c(OC)ccc2c1[C@@]13CCN(C)[C@@H](C2)[C@H]1C=C(OC)C(=O)C3
pIC50 (RAW264.7 [2]): 4.41
pIC50 (RAW264.7 [1]): 4.27

N=C(N)NN [PIMAGEDINE]
pIC50 (RAW264.7 [2]): 4.65

COC1=C[C@@H]2[C@@H]3Cc4ccc(OC)c(OCc5cccc(COc6c(OC)ccc7c6[C@@]68CCN(C)[C@@H](C7)[C@H]6C=C(OC)C(=O)C8)c5)c4[C@]2(CCN3C)CC1=O
pIC50 (RAW264.7 [1]): 4.85

COC1=C[C@@H]2[C@@H]3Cc4ccc(OC)c(OC(=O)CCC(=O)Oc5c(OC)ccc6c5[C@@]57CCN(C)[C@@H](C6)[C@H]5C=C(OC)C(=O)C7)c4[C@]2(CCN3C)CC1=O
pIC50 (RAW264.7 [2]): < 4.00
pIC50 (RAW264.7 [1]): < 4.00
